The structures appear in SMILES notation. Activity calls are given as the source filed them. The rule behind the calls is not given here.

The test system of series [1] is SH-SY5Y. As to the kind of experiment: Antioxidant activity in human SH-SY5Y cells assessed as increase in GSH level at 20 uM by MCB probe based assay relative to control. It counts as functional. The settings on record: TDE = time-dependent effect. The procedure, abridged: (§1)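 SH-SY5Y cells (DMEM, 10% FBS, 37 °C, 5% CO2) seeded at 2 x 10^4 cells/well and grown 24 h. Treated with 20 µM compound for 3-24 h. Then 50 µM monochlorobimane in PBS for 30 min at 37 °C. GSH fluorescence read at ex 360/em 465 nm, as % of control cells. Mean ± SD of three independent experiments.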

Series [2] has as its target T1, Acetylcholinesterase (Electrophorus electricus, UniProt O42275). Briefly: Non-competitive inhibition of Electrophorus electricus AChE using acetylthiocholine iodide as substrate pretreated for 10 mins followed by substrate addition measured at 12 secs interval for 5 mins by Ellman's method. A general note: In Ellman's method for cholinesterases, released thiocholine reacts with DTNB.

Series [3] has as its system SH-SY5Y. As to the kind of experiment: Neuroprotective activity in human SH-SY5Y cells assessed as reduction in amyloid beta (1 to 42)-induced reactive oxygen species formation at 20 uM after 3 hrs by DHE probe based fluorescence microscopic method. It counts as functional, cell-based. In short, it runs like this:
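SH-SY5Y cells on 8-well slides (1x10^4/well, 24 h) treated 3 h with compound (20 µM) and Aβ1-42 oligomers (10 µM) at 37 °C. Stained with dihydroethidium (10 µM, 30 min, dark), then 1 h in serum-free DMEM. Fluorescence imaged by microscopy; four random fields of 50–100 cells quantified in arbitrary units.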

For series [4], the system named is Mus musculus. As to the kind of experiment: In vivo inhibition of COX-2 activity in carrageenan-induced Swiss mouse serum at 100 umol/kg, po pretreated for 1 hr followed by carrageenan challenge after 3 hrs by ELISA relative to control. It counts as functional. The procedure, abridged:
(§2)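 Male Swiss mice given oral drug (100 µmol/kg) or vehicle 1 h before intraplantar carrageenan (legend: 400 µg/paw). At 3 h, animals anaesthetised with chloral hydrate and cardiac blood taken. Serum separated (1500 rpm, 20 min) and frozen at -70 °C. COX-1, COX-2 and 5-LOX measured by specific sandwich ELISA at 450 nm. Expressed as % enzymatic activity, mean ± SEM, n=8.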
For orientation: In an ELISA, binding on a coated surface is turned into a signal by an enzyme label.

For series [5], the system named is Mus musculus. As to the kind of experiment: Antiinflammatory activity in formalin-induced nociception Swiss mouse model assessed as reduction in time spent licking formalin injected hind paw during neurogenic phase at 100 umol/kg, po pretreated for 1 hr followed by formalin challenge measured up to 5 mins. It counts as functional, organism-based. The procedure, abridged: (§3)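 Male Swiss mice (22-28 g), n=8 per group, given oral vehicle (saline + DMSO 2%) or 100 µmol/kg 1 h before formalin (5% in 0.9% saline, 20 µl) into the right hind paw sub-plantar region. Morphine 39 µmol/kg i.p. was given 30 min before. Paw-licking time recorded at 0–5 min (neurogenic phase) and 20–30 min (inflammatory phase).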

Series [6] has as its system SH-SY5Y. Briefly: Neuroprotective activity in human SH-SY5Y cells assessed as reduction in amyloid beta (1 to 42)-induced early vacuole formation at 20 uM after 4 hrs by MTT dye based microscopic method. It counts as functional, cell-based. The procedure, abridged: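 SH-SY5Y cells seeded at 3 x 10^4 cells/well, grown 24 h. Treated with compound (20 µM) plus Aβ1-42 oligomers (10 µM) for 4 h at 37 °C. Oligomers were prepared from HFIP-treated, DMSO-dissolved peptide and checked by TEM. MTT (5 mg/mL in PBS) added for 2 h. Cells inspected by light microscopy for needle-like exocytosed formazan crystals.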
On the technique in general: Tetrazolium assays rely on reduction of a dye to a coloured formazan, in cell work by metabolically active cells.

The test system of series [7] is SH-SY5Y. Briefly: Antioxidant activity in human SH-SY5Y cells assessed as reduction in H2O2-induced reactive oxygen species formation measured after 24 hrs by DCFH-DA probe based fluorescence assay. It counts as functional, cell-based.
Series [8] concerns the target T1, Acetylcholinesterase. As to the kind of experiment: Inhibition of Electrophorus electricus AChE using acetylthiocholine iodide as substrate pretreated for 10 mins followed by substrate addition measured at 12 secs interval for 5 mins by Ellman's method.
A further series has as its target Cholinesterase (Equus caballus, UniProt P81908). As to the kind of experiment: Inhibition of equine serum BuChE using butyrylthiocholine iodide as substrate pretreated for 10 mins followed by substrate addition measured at 12 secs interval for 5 mins by Ellman's method. In short, it runs like this:
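Ellman assay in 0.1 M sodium phosphate pH 7.4, enzyme 0.5 U/mL, DTNB 10 mM; concentration series preincubated 10 min before butyrylthiocholine iodide ([…]); A412 over 5 min at 12 s intervals. IC50 from fitted concentration-response curves, geometric mean of independent experiments, each in triplicate; DMSO ≤0.2% final.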

The target of series [9] is Acetylcholinesterase (Electrophorus electricus) (UniProt O42275). Briefly: Inhibition of Electrophorus electricus AChE at 30 uM using acetylthiocholine iodide as substrate pretreated for 10 mins followed by substrate addition measured at 12 secs interval for 5 mins by Ellman's method relative to control. The procedure, abridged: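 Enzyme (0.5 U/mL) with DTNB (10 mM) in 0.1 M sodium phosphate pH 7.4; compound at 30 μM preincubated 10 min, then acetylthiocholine or butyrylthiocholine iodide added ([…]); A412 read every 12 s for 5 min. Velocity as percent of vehicle control; means and pooled SD from 2-4 experiments in triplicate. DMSO ≤0.2% final.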
Chain of Acetylcholinesterase (Electrophorus electricus) (O42275 24-633 limits assumed): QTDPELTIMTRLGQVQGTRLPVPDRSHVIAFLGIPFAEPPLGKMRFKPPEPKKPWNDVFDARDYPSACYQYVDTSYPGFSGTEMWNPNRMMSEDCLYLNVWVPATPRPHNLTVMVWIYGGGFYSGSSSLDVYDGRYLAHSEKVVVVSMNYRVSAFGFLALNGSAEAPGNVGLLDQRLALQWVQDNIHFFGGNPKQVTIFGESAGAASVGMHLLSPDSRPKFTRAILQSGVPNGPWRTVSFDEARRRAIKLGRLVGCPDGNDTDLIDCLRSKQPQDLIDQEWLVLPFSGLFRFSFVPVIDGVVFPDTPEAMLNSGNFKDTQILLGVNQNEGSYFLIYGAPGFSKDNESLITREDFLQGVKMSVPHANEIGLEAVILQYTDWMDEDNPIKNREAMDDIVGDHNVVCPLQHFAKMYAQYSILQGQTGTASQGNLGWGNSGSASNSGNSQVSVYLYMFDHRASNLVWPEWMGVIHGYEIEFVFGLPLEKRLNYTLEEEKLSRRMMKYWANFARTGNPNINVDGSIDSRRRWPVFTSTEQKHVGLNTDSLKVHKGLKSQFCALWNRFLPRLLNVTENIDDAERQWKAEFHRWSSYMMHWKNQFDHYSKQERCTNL

Series [10] concerns Mus musculus. As to the kind of experiment: Neurotoxicity in Swiss mouse assessed as induction of motor impairment at 100 umol/kg, po measured after 1 hr by open filed test. It counts as toxicity, organism-based. Particulars: in vivo. The procedure, abridged:
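Male Swiss mice (n=8) given vehicle or compound orally 1 h before open-field test. Crossings of the central four and peripheral 12 squares counted separately.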

The test system of series [11] is Mus musculus. As to the kind of experiment: Anti-inflammatory activity in Swiss mouse assessed as reduction in carrageenan-induced paw edema at 100 umol/kg, po pretreated for 1 hr followed by carrageenan challenge after 3 hrs by plethysmometer. It counts as functional, organism-based. In short, it runs like this: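 Adult male Swiss mice (22-28 g), fasted overnight, given vehicle (DMSO 2% in sterile saline) or 100 µmol/kg orally 1 h before intraplantar carrageenan. Methods give 400 µg/20 µl and n=10 per group; figure legend gives 100 µg/paw and n=8. Right hind paw volume read by plethysmometer at 1, 3 and 5 h. Reported as change in µL from basal volume, mean ± SEM.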

The test system of series [12] is SH-SY5Y. As to the kind of experiment: Antioxidant activity in human SH-SY5Y cells assessed as increase in GSH level at 20 uM after 24 hrs by MCB probe based assay relative to control. It counts as functional. The procedure, abridged: as §1
Series [13] in a line: Selectivity ratio of IC50 for equine serum BuChE to IC50 Electrophorus electricus AChE.
Series [14] can be described thus: Metal chelating activity assessed as absorption maximum for compound-Cu2+ complex formation at 75 uM after 30 mins by UV-Vis spectrophotometric method (reference value: 237.2 nanometer). It counts as functional. The procedure, abridged: (§4)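 UV-Vis spectra in ethanol of compound at 75 µM alone or after 30 min incubation with CuSO4, FeSO4, FeCl3 or ZnCl2 (150 µM). Absorption maxima recorded.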

Series [15] relates to Mus musculus. As to the kind of experiment: Antiinflammatory activity in formalin-induced nociception Swiss mouse model assessed as reduction in time spent licking formalin injected hind paw during inflammatory phase at 100 umol/kg, po pretreated for 1 hr followed by formalin challenge measured after 20 to 30 mins. It counts as functional, organism-based. The procedure, abridged: as §3

Series [16] in a line: Metal chelating activity assessed as compound-Fe3+ complex formation at 75 uM after 30 mins by UV-Vis spectrophotometric method. It counts as functional. In short, it runs like this:
as §4

Series [17] deals with Mus musculus. Briefly: In vivo inhibition of COX-1 activity in carrageenan-induced Swiss mouse serum at 100 umol/kg, po pretreated for 1 hr followed by carrageenan challenge after 3 hrs by ELISA relative to control. It counts as functional. The procedure, abridged: as §2

T1 sequence (O42275 whole entry): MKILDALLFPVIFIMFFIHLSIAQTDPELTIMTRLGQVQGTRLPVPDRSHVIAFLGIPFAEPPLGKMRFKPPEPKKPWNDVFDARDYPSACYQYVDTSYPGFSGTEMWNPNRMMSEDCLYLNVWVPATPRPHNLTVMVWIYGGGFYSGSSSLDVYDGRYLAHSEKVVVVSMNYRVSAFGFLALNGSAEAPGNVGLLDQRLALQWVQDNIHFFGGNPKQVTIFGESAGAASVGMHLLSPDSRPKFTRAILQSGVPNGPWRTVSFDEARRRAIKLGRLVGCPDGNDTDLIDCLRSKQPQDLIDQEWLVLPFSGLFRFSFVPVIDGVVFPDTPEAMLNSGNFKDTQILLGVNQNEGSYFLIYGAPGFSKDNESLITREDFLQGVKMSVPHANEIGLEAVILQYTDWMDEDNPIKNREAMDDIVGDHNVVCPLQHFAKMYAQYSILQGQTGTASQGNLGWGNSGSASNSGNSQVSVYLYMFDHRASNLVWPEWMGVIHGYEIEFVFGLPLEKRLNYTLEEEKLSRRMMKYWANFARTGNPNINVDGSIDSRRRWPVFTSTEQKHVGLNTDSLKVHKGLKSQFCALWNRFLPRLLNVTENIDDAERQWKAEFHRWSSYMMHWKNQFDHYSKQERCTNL
Chain of Cholinesterase (P81908 whole entry): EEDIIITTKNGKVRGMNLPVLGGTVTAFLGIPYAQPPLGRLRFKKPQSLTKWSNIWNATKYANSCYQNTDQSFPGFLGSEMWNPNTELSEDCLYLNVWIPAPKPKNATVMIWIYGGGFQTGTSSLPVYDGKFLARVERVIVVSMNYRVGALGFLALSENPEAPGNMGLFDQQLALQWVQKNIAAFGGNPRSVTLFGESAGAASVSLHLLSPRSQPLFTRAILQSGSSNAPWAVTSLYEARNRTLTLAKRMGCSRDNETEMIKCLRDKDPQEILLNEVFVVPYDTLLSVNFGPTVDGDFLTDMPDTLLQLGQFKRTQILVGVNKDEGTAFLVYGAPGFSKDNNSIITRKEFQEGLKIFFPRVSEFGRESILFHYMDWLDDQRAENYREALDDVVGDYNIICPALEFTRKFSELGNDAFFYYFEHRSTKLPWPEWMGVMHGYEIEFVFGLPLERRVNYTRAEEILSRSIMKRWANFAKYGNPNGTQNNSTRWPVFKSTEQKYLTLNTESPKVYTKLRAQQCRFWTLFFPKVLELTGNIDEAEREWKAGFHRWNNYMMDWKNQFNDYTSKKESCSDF

In general, Ki refers to the dissociation constant of the complex between target and ligand, obtained from inhibition or displacement. Usually inhibition in vivo stands for the drop in the measured response relative to a control, in per cent. As a reminder, the IC50 is the point on the concentration scale where inhibition reaches its midpoint. As usually defined, the inhibition is the percentage by which the read-out fell short of the control. As for `COc1cc(/C=C/C(=O)OCC2CCN(Cc3ccccc3)CC2)ccc1O`, the Activity entry in the series on SH-SY5Y [1] was “Tde”; in the series on SH-SY5Y [7], “Dose-dependent effect”; with Mus musculus [10], “Non-Toxic”; in [14], 248 nm. Further, the Ki on Acetylcholinesterase [2] came out at 1.04 µM. The result in the series on SH-SY5Y [3], with Mus musculus [5], in the series on Mus musculus [11] and in the series with Mus musculus [15] was Active. Besides, the figures for the inhibition in vivo at 100 µmol/kg in the series on Mus musculus [4] and with Mus musculus [17] were 27% and 40%, respectively. For the same compound, the outcome (with SH-SY5Y [6]; in series [16]) was inactive. Further, the IC50 in the series with SH-SY5Y [7] (Homo sapiens, SH-SY5Y, 24 h, read-out: IC50) was 16.9 µM; on Acetylcholinesterase [8], 0.46 µM; at Cholinesterase, 25 µM. In series [9], the inhibition amounted to 50%. The “fold change (FC)” value in the series with SH-SY5Y [12] worked out at 1.4. For the same compound, the Ratio IC50 in series [13] turned out to be 53.

The values above are taken from ChEMBL document CHEMBL4038269, “Design, synthesis and evaluation of novel feruloyl-donepezil hybrids as potential multitarget drugs for the treatment of Alzheimer's disease” (Eur J Med Chem, 2017).
